Results from ChEMBL document CHEMBL4715736, “Identification of anticancer agents based on the thieno[2,3-b]pyridine and 1H-pyrazole molecular scaffolds” (2016).

How the values were obtained:
Format in all cases: functional
[1] = tested on: HCT-15; assay: Growth inhibition of human HCT-15 cells assessed as cell growth at 0.01 uM incubated for 48 hrs by sulforhodamine B assay relative to control; conditions: read-out: Activity
[2] = tested on: NCI-H226; assay: Growth inhibition of human NCI-H226 cells assessed as cell growth at 1 uM incubated for 48 hrs by sulforhodamine B assay relative to control; conditions: read-out: Activity
[3] = tested on: A549; assay: Growth inhibition of human A549/ATCC cells assessed as cell growth at 1 uM incubated for 48 hrs by sulforhodamine B assay relative to control; conditions: read-out: Activity
Outline: (§1)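 NCI Developmental Therapeutics Program NCI60 panel. Compounds that were active in the 10 µM one-dose screen went on to dose–response testing. Growth at each concentration is expressed relative to untreated control (100%). GI50 (concentration giving 50% of maximal inhibition of proliferation) and TGI (concentration giving total growth inhibition) were derived from the curves.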

[4] = tested on: NCI-H322M; assay: Growth inhibition of human NCI-H322M cells assessed as cell growth at 0.1 uM incubated for 48 hrs by sulforhodamine B assay relative to control; conditions: read-out: Activity
[5] = tested on: SF-539; assay: Growth inhibition of human SF-539 cells assessed as cell growth at 1 uM incubated for 48 hrs by sulforhodamine B assay relative to control; conditions: read-out: Activity
[6] = tested on: MOLT-4; assay: Growth inhibition of human MOLT-4 cells assessed as cell growth at 1 uM incubated for 48 hrs by sulforhodamine B assay relative to control; conditions: read-out: Activity
[7] = tested on: OVCAR-3; assay: Growth inhibition of human OVCAR-3 cells assessed as cell growth at 1 uM incubated for 48 hrs by sulforhodamine B assay relative to control; conditions: read-out: Activity
[8] = tested on: HCT-116; assay: Growth inhibition of human HCT-116 cells incubated for 48 hrs by sulforhodamine B assay
Outline: (§2)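 NCI60 panel at the NCI Developmental Therapeutics Program. Only compounds active in the 10 µM screen went to dose-response testing. GI50, the concentration giving 50% of maximal inhibition of proliferation, and TGI, the concentration giving total growth inhibition, were derived from the dose-response curves.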

[9] = tested on: SF-295; assay: Growth inhibition of human SF-295 cells assessed as cell growth at 100 uM incubated for 48 hrs by sulforhodamine B assay relative to control; conditions: read-out: Activity
[10] = tested on: SK-OV-3; assay: Growth inhibition of human SK-OV-3 cells assessed as cell growth at 1 uM incubated for 48 hrs by sulforhodamine B assay relative to control; conditions: read-out: Activity
[11] = tested on: PC-3; assay: Growth inhibition of human PC-3 cells assessed as cell growth at 1 uM incubated for 48 hrs by sulforhodamine B assay relative to control; conditions: read-out: Activity
[12] = tested on: NCI-H522; assay: Growth inhibition of human NCI-H522 cells assessed as cell growth at 0.01 uM incubated for 48 hrs by sulforhodamine B assay relative to control; conditions: read-out: Activity
[13] = tested on: MCF7; assay: Growth inhibition of human MCF7 cells assessed as cell growth at 1 uM incubated for 48 hrs by sulforhodamine B assay relative to control; conditions: read-out: Activity
[14] = tested on: LOX IMVI; assay: Growth inhibition of human LOX IMVI cells assessed as cell growth at 0.01 uM incubated for 48 hrs by sulforhodamine B assay relative to control; conditions: read-out: Activity
[15] = tested on: M14; assay: Growth inhibition of human M14 cells assessed as cell growth at 0.1 uM incubated for 48 hrs by sulforhodamine B assay relative to control; conditions: read-out: Activity
[16] = tested on: MDA-MB-468; assay: Growth inhibition of human MDA-MB-468 cells incubated for 48 hrs by sulforhodamine B assay; conditions: for CC50: read-out: LC50 (the source's name); outline: as §2
[17] = tested on: KM12; assay: Growth inhibition of human KM12 cells assessed as cell growth at 100 uM incubated for 48 hrs by sulforhodamine B assay relative to control; conditions: read-out: Activity
[18] = tested on: LOX IMVI; assay: Growth inhibition of human LOX IMVI cells assessed as cell growth at 0.1 uM incubated for 48 hrs by sulforhodamine B assay relative to control; conditions: read-out: Activity
[19] = tested on: T47D; assay: Growth inhibition of human T47D cells incubated for 48 hrs by sulforhodamine B assay; conditions: for CC50: read-out: LC50 (the source's name)
Outline: (§3)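 NCI DTP 60-line human tumour panel. Dose-response curves were run only for ligands active in the initial 10 µM screen. GI50 (concentration giving 50% of maximal inhibition of proliferation) and TGI (concentration giving total growth inhibition) were derived from these curves.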

[20] = tested on: Hs-578T; assay: Growth inhibition of human Hs-578T cells assessed as cell growth at 100 uM incubated for 48 hrs by sulforhodamine B assay relative to control; conditions: read-out: Activity
[21] = tested on: PC-3; assay: Growth inhibition of human PC-3 cells assessed as cell growth at 0.1 uM incubated for 48 hrs by sulforhodamine B assay relative to control; conditions: read-out: Activity
[22] = tested on: SNB-75; assay: Growth inhibition of human SNB-75 cells assessed as cell growth at 0.1 uM incubated for 48 hrs by sulforhodamine B assay relative to control; conditions: read-out: Activity
[23] = tested on: HT-29; assay: Growth inhibition of human HT-29 cells assessed as cell growth at 1 uM incubated for 48 hrs by sulforhodamine B assay relative to control; conditions: read-out: Activity
[24] = tested on: UO-31; assay: Growth inhibition of human UO-31 cells assessed as cell growth at 1 uM incubated for 48 hrs by sulforhodamine B assay relative to control; conditions: read-out: Activity
[25] = tested on: MCF7; assay: Growth inhibition of human MCF7 cells assessed as cell growth at 0.01 uM incubated for 48 hrs by sulforhodamine B assay relative to control; conditions: read-out: Activity
[26] = tested on: NCI/ADR-RES; assay: Growth inhibition of human NCI/ADR-RES cells incubated for 48 hrs by sulforhodamine B assay; conditions: for CC50: read-out: LC50 (the source's name); outline: as §2
[27] = tested on: NCI-H23; assay: Growth inhibition of human NCI-H23 cells assessed as cell growth at 0.1 uM incubated for 48 hrs by sulforhodamine B assay relative to control; conditions: read-out: Activity
[28] = tested on: MOLT-4; assay: Growth inhibition of human MOLT-4 cells assessed as cell growth at 0.1 uM incubated for 48 hrs by sulforhodamine B assay relative to control; conditions: read-out: Activity
[29] = tested on: SK-MEL-5; assay: Growth inhibition of human SK-MEL-5 cells incubated for 48 hrs by sulforhodamine B assay; outline: as §3
[30] = tested on: CAKI-1; assay: Growth inhibition of human CAKI-1 cells incubated for 48 hrs by sulforhodamine B assay; conditions: for CC50: read-out: LC50 (the source's name); outline: as §1
[31] = tested on: SK-MEL-5; assay: Growth inhibition of human SK-MEL-5 cells assessed as cell growth at 0.01 uM incubated for 48 hrs by sulforhodamine B assay relative to control; conditions: read-out: Activity
[32] = tested on: NCI-H522; assay: Growth inhibition of human NCI-H522 cells incubated for 48 hrs by sulforhodamine B assay; outline: as §2
[33] = tested on: U-251; assay: Growth inhibition of human U-251 cells assessed as cell growth at 0.1 uM incubated for 48 hrs by sulforhodamine B assay relative to control; conditions: read-out: Activity
[34] = tested on: SR; assay: Growth inhibition of human SR cells assessed as cell growth at 100 uM incubated for 48 hrs by sulforhodamine B assay relative to control; conditions: read-out: Activity
[35] = tested on: SR; assay: Growth inhibition of human SR cells assessed as cell growth at 0.1 uM incubated for 48 hrs by sulforhodamine B assay relative to control; conditions: read-out: Activity

Cc1cccc(NC(=O)c2sc3nc4c(cc3c2N)C(=O)CCC4)c1
growth at 0.01 µM [1]: 88%
growth at 1 µM [2]: 57%
growth at 1 µM [3]: 19%
growth at 0.1 µM [4]: 84%
growth at 1 µM [5]: -38%
growth at 1 µM [6]: 54%
growth at 1 µM [7]: -7%
GI50 [8]: 0.28 µM
LC50 (concentration killing 50% of cells) [8]: > 100 µM
TGI [8]: > 100 µM
growth at 100 µM [9]: 7%
growth at 1 µM [10]: 7%
growth at 1 µM [11]: 29%
growth at 0.01 µM [12]: 84%
growth at 1 µM [13]: 18%
growth at 0.01 µM [14]: 97%
growth at 0.1 µM [15]: 60%
GI50 [16]: 0.143 µM
CC50 [16]: > 100 µM
growth at 100 µM [17]: -58%
growth at 0.1 µM [18]: 91%
TGI [19]: > 100 µM
CC50 [19]: > 100 µM
growth at 100 µM [20]: -48%
growth at 0.1 µM [21]: 80%
growth at 0.1 µM [22]: 75%
growth at 1 µM [23]: 2%
growth at 1 µM [24]: 55%
growth at 0.01 µM [25]: 86%
GI50 [26]: 0.23 µM
TGI [26]: ≥ 100 µM
CC50 [26]: > 100 µM
growth at 0.1 µM [27]: 82%
growth at 0.1 µM [28]: 95%
GI50 [29]: 0.169 µM
LC50 [29]: > 100 µM
TGI [29]: ≥ 100 µM
GI50 [30]: 0.359 µM
TGI [30]: > 100 µM
CC50 [30]: > 100 µM
growth at 0.01 µM [31]: 97%
GI50 [32]: 0.107 µM
LC50 [32]: > 100 µM
TGI [32]: 621 µM
growth at 0.1 µM [33]: 74%

CCc1cccc(C)c1NC(=O)c1sc2nc3c(cc2c1N)C(=O)CCC3
growth at 0.01 µM [1]: 93%
growth at 1 µM [2]: 67%
growth at 1 µM [3]: 37%
growth at 0.1 µM [4]: 91%
growth at 1 µM [5]: 8%
growth at 100 µM [34]: -18%
growth at 1 µM [6]: 67%
growth at 1 µM [7]: 10%
GI50 [8]: 0.471 µM
LC50 (concentration killing 50% of cells) [8]: > 100 µM
TGI [8]: > 100 µM
growth at 100 µM [9]: 1%
growth at 1 µM [11]: 31%
growth at 1 µM [13]: 18%
growth at 0.01 µM [14]: 95%
growth at 0.1 µM [35]: 101%
growth at 0.1 µM [15]: 92%
GI50 [16]: 0.261 µM
TGI [16]: 60.6 µM
CC50 [16]: > 100 µM
growth at 100 µM [17]: 4%
growth at 0.1 µM [18]: 93%
GI50 [19]: 0.517 µM
TGI [19]: ≥ 100 µM
CC50 [19]: > 100 µM
growth at 100 µM [20]: 17%
growth at 0.1 µM [21]: 87%
growth at 0.1 µM [22]: 75%
growth at 1 µM [24]: 37%
growth at 0.01 µM [25]: 83%
GI50 [26]: 0.558 µM
CC50 [26]: > 100 µM
growth at 0.1 µM [27]: 100%
growth at 0.1 µM [28]: 102%
GI50 [29]: 0.294 µM
LC50 [29]: 39 µM
TGI [29]: 151 µM
GI50 [30]: 0.511 µM
TGI [30]: > 100 µM
CC50 [30]: > 100 µM
growth at 0.01 µM [31]: 92%
growth at 0.1 µM [33]: 90%
